Measurements collected from several papers.
BCHE: Cholinesterase (BCHE, Equus caballus, UniProt P81908)
C3AR1: C3a anaphylatoxin chemotactic receptor (C3AR1, Homo sapiens, UniProt Q16581)

| Structure (SMILES) | target | test | quantity | value |
| --- | --- | --- | --- | --- |
| COc1ccc(-c2csc(N/N=C(/C=C/c3c(Cl)cccc3Cl)C(=O)O)n2)cc1 | BCHE | enzyme activity, inhibitor | IC50 | 5.01 µM |
| CC(C)C[C@H](NC(=O)[C@@H](N)[C@@H](C)O)C(=O)N[C@@H](CCC(N)=O)C(=O)N1CCC[C@H]1C(=O)N1CCC[C@H]1C(=O)N[C@@H](C)C(=O)N[C@@H](CO)C(=O)N[C@@H](CO)C(=O)N[C@@H](CCCNC(=N)N)C(=O)N[C@H](CCCNC(=N)N)C(=O)N[C@@H](CCCNC(=N)N)C(=O)N[C@@H](Cc1c[nH]cn1)C(=O)N[C@@H](Cc1ccccc1)C(=O)N[C@@H](Cc1c[nH]cn1)C(=O)N[C@@H](Cc1c[nH]cn1)C(=O)N[C@@H](C)C(=O)N[C@@H](CC(C)C)C(=O)N1CCC[C@H]1C(=O)N1CCC[C@H]1C(=O)NCC(=O)N[C@@H](CCCNC(=N)N)C(=O)O | C3AR1 | β-arrestin recruitment, agonist | EC50 | 0.097 µM |
| O=C(O)C(/C=C/c1ccc(Cl)cc1)=N\Nc1nc(-c2ccccc2)cs1 | BCHE | enzyme activity, inhibitor | IC50 | 2.03 µM |
| COc1cc2c(cc1OC)CN(CCc1ccc(NC(=O)c3cccc4c(=O)c5cccc(OC)c5[nH]c34)cc1)CC2 | D(1A) dopamine receptor (DRD1, Homo sapiens, UniProt P21728) | cell-free assay | Ki | > 10 µM |
| COc1cc(CCC(=O)N2CCC(Cc3ccccc3)CC2)ccc1OC(=O)N(C)C | BCHE | enzyme activity, inhibitor, Ellman | IC50 | 1.3 µM |
| CC(C)C[C@H](NC(=O)[C@@H](N)[C@@H](C)O)C(=O)N[C@@H](CCC(N)=O)C(=O)N1CCC[C@H]1C(=O)N1CCC[C@H]1C(=O)N[C@@H](C)C(=O)N[C@@H](CO)C(=O)N[C@@H](CO)C(=O)N[C@@H](CCCNC(=N)N)C(=O)N[C@H](CCCNC(=N)N)C(=O)N[C@@H](CCCNC(=N)N)C(=O)N[C@@H](Cc1c[nH]cn1)C(=O)N[C@@H](Cc1ccccc1)C(=O)N[C@@H](Cc1c[nH]cn1)C(=O)N[C@@H](Cc1c[nH]cn1)C(=O)N[C@@H](C)C(=O)N[C@@H](CC(C)C)C(=O)N1CCC[C@H]1C(=O)N1CCC[C@H]1C(=O)N[C@@H](C)C(=O)N[C@@H](CCCCNC(=N)N)C(=O)O | C3AR1 | G protein activation, agonist, BRET | EC50 | 0.259 µM |
| CCOc1ccc(/C=C/C(=O)N2CCCC(NC(=O)OC(C)(C)C)C2)cc1OC (stereo not shown) | BCHE | enzyme activity, inhibitor, Ellman | IC50 | 13.5 µM |
| O=C(N1CCC2(CC1)C[C@@H](CN1CCCCS1(=O)=O)CCO2)C1(c2ccccc2)CCCC1 | DHX58 (Homo sapiens, UniProt Q96C10) | ATPase activity, inhibitor | IC50 | > 50 µM |
| CCN(C)C(=O)Oc1ccc(/C=C/C(=O)NC2CCN(Cc3ccccc3)CC2)cc1 | BCHE | enzyme activity, inhibitor, Ellman | IC50 | 16.3 µM |
| CC(C)(C)OC(=O)NC1CCCN(C(=O)/C=C/c2ccc(Cl)cc2)C1 (stereo not shown) | BCHE | enzyme activity, inhibitor, Ellman | IC50 | > 50 µM |
